Results from ChEMBL document CHEMBL1153035, “Desmethoxymajusculamide C, a cyanobacterial depsipeptide with potent cytotoxicity in both cyclic and ring-opened forms” (J Nat Prod, 2009).
Calls of active or inactive are those of the source. The rule behind the calls is not given here. Starred links: 1 amine or outer side, 2 acyl side, 3 side chain; linkers in the order of their positions; H or OH if unused. Non-standard residues stand in square brackets, D forms with d. Residues, ends and D or L forms follow the SMILES beside them. *: point of attachment. X1 = CC[C@H](C)[C@H](OC(=O)[C@@H](C)[C@@H](CC)N[*:1])C(=O)[*:2]; Pentanoyl(2S-OH,3S-Me) = CC[C@H](C)[C@H](O)C(=O)*; X2 = C[C@H](N[*:1])C(=O)C(C)(C)C(=O)[*:2]; NMeF = CN[C@@H](Cc1ccccc1)C(=O)O; NMeI = CC[C@H](C)[C@H](NC)C(=O)O; X3 = CC[C@@H](N*)[C@H](C)C(=O)O; NMeV = CN[C@H](C(=O)O)C(C)C

Assays:
NCI-H460 = assay: Cytotoxicity against human H460 cells after 24 hrs; format: functional, cell-based; conditions: NCI-H460, 24 h
MDA-MB-435 [1] = assay: Cytotoxicity against human MDA-MB-435 cells after 24 hrs; format: functional, cell-based; conditions: MDA-MB-435, 24 h
[2] = Cytotoxicity against mouse Neuro2a cells after 24 hrs; format: functional, cell-based; conditions: N2a
HCT-116 [3] = assay: Selectivity ratio, IC50 for human H460 cells to IC50 for human HCT116 cells; format: functional
MDA-MB-435 [4] = assay: Selectivity ratio, IC50 for human MDA-MB-435 cells to IC50 for human HCT116 cells; format: functional
[5] = Selectivity ratio, IC50 for […] cells to IC50 for human HCT116 cells; format: functional
A10 = assay: Effect on actin cytoskeleton in rat A10 cells assessed as loss of F-actin filament at 52 nM by TRITC-phalloidin staining; format: functional, cell-based
In short: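 A-10 cells on glass coverslips in BME + 10% fetal calf serum, exposed 24 h, then fixed with 3% paraformaldehyde, permeabilized with 0.2% Triton X-100, and reduced with NaBH4. Stained 45 min with 100 nM TRITC-phalloidin plus DAPI. F-actin examined by fluorescence microscopy against vehicle-treated control.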

HCT-116 [6] = assay: Cytotoxicity against human HCT116 cells after 120 hrs; conditions: HCT-116, 120 h
HCT-116 [7] = assay: Cytotoxicity against human HCT116 cells assessed as clonogenic concentration required for 10% surviving fraction after 2 hrs; format: functional
In short: (§1)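 HCT-116 cells seeded at 200 or 20,000 per 60 mm dish in RPMI + 10% FBS. Drug added at a final top concentration of 10 µg/mL (10.5 µM) with 10-fold dilutions, for 2 h or 24 h then replaced by drug-free medium, or left continuously (168 h). After 7 days, colonies stained with methylene blue; colonies of ≥50 cells counted and normalized to untreated control.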

HCT-116 [8] = assay: Antitumor activity against human HCT116 cells xenografted in SCID mouse assessed as tumor growth rate at 0.31 mg/kg, iv dosed daily for 5 days relative to control; format: functional, organism-based; design: dose 0.31 mg/kg
In short: (§2)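 HCT-116 tumor cells from tissue, 10^6 implanted subcutaneously into pooled SCID mice (>17 g, weights within 5 g), 5 per group. Starting 1 day after inoculation, bolus tail-vein iv daily for 5 days. Vehicle: DMSO stock diluted 1:1 with Cremophor-propylene glycol (40:60), then ≥10-fold with saline. Minimum %T/C reported; sacrifice at day 30.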

HCT-116 [9] = assay: Antitumor activity against human HCT116 cells xenografted in SCID mouse at 0.62 mg/kg, iv daily for 5 days relative to control; format: functional, organism-based; design: dose 0.62 mg/kg; in short: as §2
[10] = Toxicity in human HCT116 cells xenografted in SCID mouse assessed as maximum tolerated dose; format: organism-based, HCT-116; conditions: in vivo, read-out: Activity
HCT-116 [11] = assay: Cytotoxicity against human HCT116 cells assessed as clonogenic concentration required for 10% surviving fraction after 24 hrs; format: functional; in short: as §1
HCT-116 [12] = assay: Cytotoxicity against human HCT116 cells assessed as clonogenic concentration required for 10% surviving fraction after 7 days; format: functional; in short: as §1

| Compound | IC50 (NCI-H460) [nM] | IC50 (MDA-MB-435 [1]) [nM] | IC50 [2] [nM] | Ratio IC50 (HCT-116 [3]) | Ratio IC50 (MDA-MB-435 [4]) | Ratio IC50 [5] | Activity (A10) | IC50 (HCT-116 [6]) [nM] | Activity (HCT-116 [7]) [µM] | Activity (HCT-116 [8]) | Activity (HCT-116 [9]) | MTD [10] [mg/kg] | Activity (HCT-116 [11]) [µM] | Activity (HCT-116 [12]) [nM] |
| --- | --- | --- | --- | --- | --- | --- | --- | --- | --- | --- | --- | --- | --- | --- |
| CC[C@H](C)[C@H](O)C(=O)NCC(=O)N(C)[C@H](C(=O)NCC(=O)N(C)[C@H](C(=O)N(C)[C@@H](Cc1ccccc1)C(=O)N[C@@H](C)C(=O)C(C)(C)C(=O)N[C@@H](C)C(=O)N[C@H](CC)[C@H](C)C(=O)O)C(C)C)[C@@H](C)CC ({Pentanoyl(2S-OH,3S-Me)}-G[NMeI]G[NMeV][NMeF][X2]A-X3) | 94 | 230 | > 1000 | 5 | 14 | 10 | Active | 16 |  |  |  |  |  |  |
| CC[C@H](C)[C@@H]1OC(=O)[C@@H](C)[C@@H](CC)NC(=O)[C@H](C)NC(=O)C(C)(C)C(=O)[C@H](C)NC(=O)[C@H](Cc2ccccc2)N(C)C(=O)[C@H](C(C)C)N(C)C(=O)CNC(=O)[C@H]([C@@H](C)CC)N(C)C(=O)CNC1=O [DESMETHOXYMAJUSCULAMIDE C] (cyclo(A[X1]G[NMeI]G[NMeV][NMeF][X2])) | 63 | 220 | > 1000 | 5 | 11 | 10 | Active | 20 | >10.5 | Active | Active | 2.5 | >10.5 | 2.1 |
